Assay outcomes: PubChem, Johns Hopkins Ion Channel Center
An excerpt weighted towards active compounds, which were near 3.8% of everything screened.
KCNQ1 inh: inhibitors of human KCNQ1 channel, primary screen, cell-based, thallium flux, high-throughput; CHO-K1 KCNQ1, FluxOR thallium flux fluorescence; hits give high values; AID 2642, 2010; B-score at 10 µM; hit rate 1.3% among 310,000; Potassium voltage-gated channel subfamily KQT member 1 (Homo sapiens), P51787;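 active means compounds whose thallium flux B-score, printed positive for inhibition, exceeds three library SD while starting fluorescence stays within three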;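 further: channel opened by potassium depolarization with thallium stimulus after 20 min compound exposure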
hERG rescue: hERG rescue from dofetilide block, primary screen, cell-based, CHO-hERG, FluxOR thallium flux, dofetilide IC70 | hit rate 0.51% among 310,000 | activation (rescue from dofetilide block), less the hit threshold, % at 10 µM | dofetilide IC70 present | Voltage-gated inwardly rectifying potassium channel KCNH2 (Homo sapiens), Q12809;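 active means activation above the mean of controls blocked by dofetilide plus 5 SD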;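 further: thallium influx through hERG after potassium depolarization seen as dye fluorescence rise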
KCNQ1 act: potentiators or activators of KCNQ1 channel, primary screen, cell-based, thallium flux, high-throughput; Potassium voltage-gated channel subfamily KQT member 1 (Homo sapiens), P51787; CHO-K1 KCNQ1, thallium flux FluxOR fluorescence; hits give high values; B-score at 10 µM; hit rate 0.35% among 310,000; AID 2648, 2010;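 active means fluorescence ratio B-score, a plate-corrected score, at least three library SD, with initial intensity B-score within 5 SD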
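Assay system: CHO-K1 cells stably expressing KCNQ1; Medium: assay buffer with matched DMSO; Also added: K+/Tl+ depolarizing stimulus; Dosing: single dose; Timing: dye 90 min, compound 20 min, room temperature; Measured by: kinetic FluxOR thallium fluorescence, 10-s 1-Hz baseline, 110-s post-stimulus read; Read-out: peak-minus-minimum fluorescence over initial fluorescence, negative-control normalized, B-scored.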
KCNK9 block: KCNK9 potassium channel inhibitors, primary screen, HEK293 cells, thallium flux; Potassium channel subfamily K member 9 (Homo sapiens), Q9NPC2; FluxOR thallium flux fluorescence; hits give low values; B-score at 10 µM; hit rate 1.2% among 310,000; AID 488922, 2010;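 active means ratio B-score over 3 SD below the library mean, with starting fluorescence within 5 SD of its mean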;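 further: negative B-score means less thallium flux so channel inhibition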
Kir21 inh: inhibitors of mouse Kir2.1 inward-rectifier potassium channel; Inward rectifier potassium channel 2 (Mus musculus), P35561; HEK293-Kir2.1, FluxOR thallium flux fluorescence; hits give low values; B-score at 10 µM; hit rate 0.85% among 310,000;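 active means fluorescence ratio B-score at or below minus 3 SD of library scores, with starting-brightness B-score within 2 SD, cut at about -4.2 in these data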;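 further: channel flux triggered by added potassium and thallium sulfate stimulus; B-score of peak minus minimum fluorescence over baseline after thallium stimulus; more negative B-score means stronger Kir2.1 block with less thallium influx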
KCNK3 block: human KCNK3 channel inhibitors, primary screen, CHO cells, FluxOR thallium flux, B-score; Potassium channel subfamily K member 3 (Homo sapiens), O14649; FluxOR fluorescence; hits give low values; B-score at 10 µM; hit rate 0.84% among 340,000; AID 602410, 2012;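 active means B-score under library mean minus 4 SD, starting fluorescence ratio at most library mean plus 5 SD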;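 further: more negative B-score means stronger inhibition of thallium flux through KCNK3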
Target sequence (O14649 whole entry, looked up): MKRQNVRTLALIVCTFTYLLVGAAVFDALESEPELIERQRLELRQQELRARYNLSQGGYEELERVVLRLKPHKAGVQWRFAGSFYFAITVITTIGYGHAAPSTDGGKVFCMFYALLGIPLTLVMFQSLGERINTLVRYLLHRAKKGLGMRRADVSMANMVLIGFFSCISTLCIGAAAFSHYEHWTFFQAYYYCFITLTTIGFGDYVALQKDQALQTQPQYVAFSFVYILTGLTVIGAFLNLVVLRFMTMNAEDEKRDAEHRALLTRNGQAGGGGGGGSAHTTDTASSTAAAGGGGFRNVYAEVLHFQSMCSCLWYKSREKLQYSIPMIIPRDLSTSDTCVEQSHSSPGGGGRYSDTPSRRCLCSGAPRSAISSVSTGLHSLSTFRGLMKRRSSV
KCNK3 inh conf: retest of human KCNK3 channel inhibitors, confirmation, CHO cells, FluxOR thallium flux, triplicate. shares compounds with KCNK3 block. hit rate 99% among 2,400. ratio percent of control, % at 10 µM. AID 651638, 2012. FluxOR fluorescence; 0% buffer, 100% carvedilol maximal block;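 active means ratio percent of control, averaged over triplicates, above buffer control mean plus 5 SD, cut at about 64% in these data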;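 further: ratio is the fluorescence rise from min to max over baseline after thallium stimulus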
KCNK3 noninduced: thallium flux inhibition in non-induced cells, primary screen, counter-screen for KCNK3 inhibitor project, cell-based, non-induced KCNK3 line, FluxOR thallium, triplicate. shares compounds with KCNK3 block. non-induced KCNK3 parental cells; hits give low values. thallium flux ratio (lower = more inhibition) at 10 µM. hit rate 40% among 2,400. AID 651747, 2012;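 active means thallium flux ratio, averaged over three wells, more than 5 SD below the buffer control mean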;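 further: host cells are CHO cells without KCNK3 induction; ratio is peak minus trough fluorescence over baseline then normalized to buffer controls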
An asterisk follows results filed as active; i = inactive; · = no result shown.

SMILES	KCNQ1 inh	hERG rescue	KCNQ1 act	KCNK9 block	Kir21 inh	KCNK3 block	KCNK3 inh conf	KCNK3 noninduced
Cc1ccc(NC(=O)/C=C/c2ccco2)cc1S(=O)(=O)N1CCCCCC1	i	-6.4	i	i	-0.02	-9.39*	124.0*	0.121*
Oc1ccccc1CNc1nccs1	i	-7.2	i	i	-0.06	i	·	·
Cc1ccc(C)c(CSC2=NCCN2S(=O)(=O)c2ccccc2)c1	i	-10.7	i	-7.94*	-1.7	-11.2*	128.7*	0.15*
Cc1sc2ncnc(N3CCN(S(=O)(=O)c4ccc(Br)cc4)CC3)c2c1C	i	-16.1	i	i	0.08	-12.2*	115.7*	0.149*
O=C(CCl)N(c1ccccc1)c1c[nH]c2ccccc12	i	-3.5	i	i	-0.22	i	·	·
COC(=O)c1ccccc1NC(=O)c1ccc(COc2cc(C)cc(C)c2)o1	i	-6.9	i	i	1.03	-9.46*	86.7*	i
COC(=O)c1c(NC(=O)CSc2nnnn2-c2ccccc2)sc2c1CCCC2	i	-2.8	i	i	0.6	-9.42*	95.7*	i
COc1cccc(-c2cc(C(=O)N3CCCc4ccccc43)no2)c1	i	-12.7	i	i	-1.06	-12.1*	114.7*	i
COc1cc(C2Nc3cc(C)c(C)cc3NC3=C2C(=O)CC(C)(C)C3)ccc1OC(C)=O (configuration not stated)	i	-5.4	i	i	-0.05	i	·	·
CCOC(=O)C1=C(C)NC(=O)NC1c1c(C)nn(-c2ccccc2)c1Cl (configuration not stated)	i	-7.4	i	i	-0.34	i	·	·
C=CCn1c(NC(C)c2cc(Cl)ccc2O)nc2ccccc21 (configuration not stated)	i	-5.7	i	-6.63*	-1.32	-11.9*	122.0*	0.143*
CCCCCCCc1ccc(C2NC(=S)NC3=C2C(=O)c2ccccc23)cc1 (configuration not stated)	i	-12.0	i	i	0.13	·	·	·
CCCCC(=O)Oc1c(S(=O)(=O)c2ccccc2)c(C)nn1C(C)(C)C	i	-4.4	i	i	-0.03	-9.99*	118.0*	i
CC(C)(C)OC(=O)C[C@H]1C/C=C\C[C@@H](CC(=O)N(CCO)Cc2ccccc2)C(=O)NCCOC1=O	·	·	·	·	·	i	·	·
O=C(Cn1cc(C(F)(F)F)ccc1=O)N/N=C/c1cccc(Cl)c1	i	-5.2	i	i	1.92	i	·	·
COC(=O)c1ccc(S(=O)(=O)N2CCOCC2)o1	i	0.2	i	i	1.99	i	·	·
COc1ccc(C)cc1NC(=O)c1ccc(S(=O)(=O)N2CCCCC2)cc1	i	-12.9	i	i	1.08	-9.65*	106.3*	0.156*
Cc1cc(NC(=O)c2cc3cccc([N+](=O)[O-])c3[nH]2)ccc1F	11*	-8.1	i	i	0.05	-13.2*	126.0*	0.144*
Cc1ccc(SCC(=O)N2c3ccccc3Sc3ccccc32)cc1	i	-8.1	i	i	0.08	-9.58*	104.7*	0.157*
Cc1cccc(-c2cc(C(=O)Nc3ccncc3)c3ccccc3n2)c1	i	-3.3	i	i	-0.85	i	·	·
COc1ccc2[nH]c(=O)c(CN(CCN3CCCC3)C(=O)Nc3ccccc3Cl)cc2c1	i	-13.4	i	i	1.05	i	·	·
Cc1cccn2c(=O)c(/C=C(\C#N)S(=O)(=O)c3ccccc3)c(N3CCN(Cc4ccccc4)CC3)nc12	i	-16.8	i	i	-1.44	-10.2*	107.7*	i
COc1cccc(NC(=O)c2ccc3c(c2)OCCO3)c1	i	-4.7	i	i	2.37	i	·	·
O=S(=O)(c1ccccc1)N1CCN=C1SCc1c(F)cccc1Cl	i	-19.2	i	i	-0.23	-11.3*	121.3*	0.139*
COc1cccc(-n2c(SCC(=O)Nc3cc(C)on3)nc3c([nH]c4ccccc43)c2=O)c1	i	-9.5	i	i	0.32	i	·	·
SMILES	KCNQ1 inh	hERG rescue	KCNQ1 act	KCNK9 block	Kir21 inh	KCNK3 block	KCNK3 inh conf	KCNK3 noninduced
COc1cc(C(=O)N/N=C/c2ccc(OC(=O)c3cccc(C)c3)c(OC)c2)ccc1O	8*	-21.3	i	i	-1.85	-8.73*	82.3*	i
COCCn1cnc2c1c(=O)n(CC(=O)NC(=O)NC(C)(C)C)c(=O)n2Cc1ccccc1	i	-5.6	i	i	-0.09	i	·	·
COc1cc(-c2nc(S(=O)(=O)c3ccc(C)cc3)c(N3CCOCC3)o2)cc(OC)c1OC	i	-5.5	i	i	0.58	i	·	·
O=C(NCC1(c2ccccc2)CCCC1)c1ccccc1	i	-10.9	i	i	-0.26	i	·	·
Cc1cc(C(=O)N2CCCC(N3CCN(c4cccc(Cl)c4)CC3)C2)nn1C (configuration not stated)	i	-6.5	i	i	0.57	i	·	·
CCCC(=O)Oc1c(S(=O)(=O)c2ccc(C)cc2)c(C)nn1C(C)(C)C	i	-12.5	i	i	-0.02	-8.8*	90.3*	i
C=CCNCc1cccn1-c1sc2c(c1C#N)CCCC2	i	-8.3	i	i	-2.1	i	·	·
CC(C)Oc1ccc(CC(=O)NNC(=S)Nc2ccccc2)cc1	i	-15.6	i	i	-1.56	i	·	·
O=C(N/C=C/c1ccco1)Nc1cccc(Cl)c1	6*	-13.3	i	i	-1.09	-9.32*	93.7*	0.143*
Cc1nc(=O)c(-c2ccccc2)c(C)n1-c1ccccc1	i	-0.5	i	i	0.85	i	·	·
CCNC(=O)CN(c1ccc(Br)c(C)c1)S(C)(=O)=O	i	-9.0	i	i	-1.63	i	·	·
Cc1ccc(S(=O)(=O)NC(C(=O)Oc2ccc3ccc(=O)oc3c2)c2ccccc2)cc1 (configuration not stated)	i	-14.3	i	i	0.16	i	·	·
